Measured values reported in ChEMBL document CHEMBL1135836, “Cyclodextrin-derived host molecules as reversal agents for the neuromuscular blocker rocuronium bromide: synthesis and structure-activity relationships” (J Med Chem, 2002).

Columns and labels:
Format in all cases: functional
Mus musculus [1] = species: Mus musculus; test: In vitro reversal activity versus ~90% block by rocuronium in isolated mouse hemidiaphragm, expressed as % of maximum reversal at 5.4 uM conc.
Cavia porcellus [2] = test: In vivo reversal activity versus ~90% block by rocuronium in guinea pig, expressed as % of maximum reversal at 0.6 umol/kg conc.
Summary of the method: (§1)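 Male Dunkin-Hartley guinea pigs (600-900 g), anaesthetized ip with pentobarbitone 10 mg/kg plus urethane 1000 mg/kg, tracheotomized and ventilated. Continuous iv rocuronium infusion (~10 nmol kg-1 min-1) was raised to a steady 85-90% block. Increasing iv doses of agent were given cumulatively. ED50 = 50% recovery versus preblock twitch, by regression. Mean ± SEM of at least two experiments, or one.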

Cavia porcellus [3] = test: In vivo reversal activity versus ~90% block by rocuronium in guinea pig; summary of the method: as §1
Mus musculus [4] = species: Mus musculus; test: In vitro reversal activity versus ~90% block by rocuronium in isolated mouse hemidiaphragm, expressed as effective conc.
Cavia porcellus [5] = test: In vivo reversal activity versus ~90% block by rocuronium in guinea pig, expressed as % of maximum reversal at 1.4 umol/kg conc.; summary of the method: as §1
Mus musculus [6] = species: Mus musculus; test: In vitro reversal activity versus ~90% block by rocuronium in isolated mouse hemidiaphragm, expressed as % of maximum reversal at 2.2 uM conc.
Mus musculus [7] = species: Mus musculus; test: In vitro reversal activity versus ~90% block by rocuronium in isolated mouse hemidiaphragm, expressed as % of maximum reversal at 18 uM conc.
Cavia porcellus [8] = test: In vivo reversal activity versus ~90% block by rocuronium in guinea pig, expressed as % of maximum reversal at 21 umol/kg conc.
Summary of the method: (§2)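 Male Dunkin-Hartley guinea pigs (600-900 g) anaesthetized ip with pentobarbitone 10 mg/kg plus urethane 1000 mg/kg, tracheotomized and artificially ventilated. Continuous iv rocuronium bromide infusion (~10 nmol kg-1 min-1) raised until steady-state twitch block of 85-90%. Increasing single iv doses of reversal agent given by a separate catheter. Max reversal is peak twitch recovery versus preblock height at highest dose tested; means ± SEM, n ≥ 2 or single experiment.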

Mus musculus [9] = species: Mus musculus; test: In vitro reversal activity versus ~90% block by rocuronium in isolated mouse hemidiaphragm, expressed as % of maximum reversal at 7.2 uM conc.
Cavia porcellus [10] = test: In vivo reversal activity versus ~90% block by rocuronium in guinea pig, expressed as % of maximum reversal at 1.3 umol/kg conc.; summary of the method: as §1
Mus musculus [11] = species: Mus musculus; test: In vitro reversal activity versus ~90% block by rocuronium in isolated mouse hemidiaphragm, expressed as % of maximum reversal at 12.6 uM conc.
Cavia porcellus [12] = test: In vivo reversal activity versus ~90% block by rocuronium in guinea pig, expressed as % of maximum reversal at 2.5 umol/kg conc.; summary of the method: as §2
Cavia porcellus [13] = test: In vivo reversal activity versus ~90% block by rocuronium in guinea pig, expressed as % of maximum reversal at 3.9 umol/kg conc.; summary of the method: as §2
Mus musculus [14] = species: Mus musculus; test: In vitro reversal activity versus ~90% block by rocuronium in isolated mouse hemidiaphragm, expressed as % of maximum reversal at 14.4 uM conc.
Cavia porcellus [15] = test: In vivo reversal activity versus ~90% block by rocuronium in guinea pig, expressed as % of maximum reversal at 3.2 umol/kg conc.; summary of the method: as §2
Cavia porcellus [16] = test: In vivo reversal activity versus ~90% block by rocuronium in guinea pig, expressed as % of maximum reversal at 30.7 umol/kg conc.; summary of the method: as §2
Mus musculus [17] = species: Mus musculus; test: In vitro reversal activity versus ~90% block by rocuronium in isolated mouse hemidiaphragm, expressed as % of maximum reversal at 216 uM conc.
Cavia porcellus [18] = test: In vivo reversal activity versus ~90% block by rocuronium in guinea pig, expressed as % of maximum reversal at 25.6 umol/kg conc.; summary of the method: as §2
Mus musculus [19] = species: Mus musculus; test: In vitro reversal activity versus ~90% block by rocuronium in isolated mouse hemidiaphragm, expressed as % of maximum reversal at 360 uM conc.
Cavia porcellus [20] = test: In vivo reversal activity versus ~90% block by rocuronium in guinea pig, expressed as % of maximum reversal at 316 umol/kg conc.; summary of the method: as §2

Work on `O=C([O-])CCC(=O)NCCSCC1O[C@@H]2O[C@@H]3C(CSCCNC(=O)CCC(=O)[O-])O[C@H](O[C@@H]4C(CSCCNC(=O)CCC(=O)[O-])O[C@H](O[C@@H]5C(CSCCNC(=O)CCC(=O)[O-])O[C@H](O[C@@H]6C(CSCCNC(=O)CCC(=O)[O-])O[C@H](O[C@@H]7C(CSCCNC(=O)CCC(=O)[O-])O[C@H](O[C@@H]8C(CSCCNC(=O)CCC(=O)[O-])O[C@H](O[C@@H]9C(CSCCNC(=O)CCC(=O)[O-])O[C@H](O[C@H]1C(O)C2O)C(O)C9O)C(O)C8O)C(O)C7O)C(O)C6O)C(O)C5O)C(O)C4O)C(O)C3O.[Na+].[Na+].[Na+].[Na+].[Na+].[Na+].[Na+].[Na+]` (some centres not stated) yielded a Max reversal (Mus musculus [1]) of 99.4%, a Max reversal (Cavia porcellus [2]) of 107.1% and an ED50 (Cavia porcellus [3]) of 0.07 µmol/kg. The EC50 (Mus musculus [4]) was 1.08 µM.
Molecule `O=C([O-])c1ccc(SCC2O[C@@H]3O[C@@H]4C(CSc5ccc(C(=O)[O-])cc5)O[C@H](O[C@@H]5C(CSc6ccc(C(=O)[O-])cc6)O[C@H](O[C@@H]6C(CSc7ccc(C(=O)[O-])cc7)O[C@H](O[C@@H]7C(CSc8ccc(C(=O)[O-])cc8)O[C@H](O[C@@H]8C(CSc9ccc(C(=O)[O-])cc9)O[C@H](O[C@@H]9C(CSc%10ccc(C(=O)[O-])cc%10)O[C@H](O[C@@H]%10C(CSc%11ccc(C(=O)[O-])cc%11)O[C@H](O[C@H]2C(O)C3O)C(O)C%10O)C(O)C9O)C(O)C8O)C(O)C7O)C(O)C6O)C(O)C5O)C(O)C4O)cc1.[Na+].[Na+].[Na+].[Na+].[Na+].[Na+].[Na+].[Na+]` (some centres not stated) has an ED50 (Cavia porcellus [3]) of 0.12 µmol/kg, a Max reversal (Cavia porcellus [5]) of 97.6% and an EC50 (Mus musculus [4]) of 1 µM. For the same molecule, the Max reversal (Mus musculus [6]) was 97%.
`O=C([O-])CSCC1O[C@@H]2O[C@@H]3C(CSCC(=O)[O-])O[C@H](O[C@@H]4C(CSCC(=O)[O-])O[C@H](O[C@@H]5C(CSCC(=O)[O-])O[C@H](O[C@@H]6C(CSCC(=O)[O-])O[C@H](O[C@@H]7C(CSCC(=O)[O-])O[C@H](O[C@H]1C(O)C2O)C(O)C7O)C(O)C6O)C(O)C5O)C(O)C4O)C(O)C3O.[Na+].[Na+].[Na+].[Na+].[Na+].[Na+]` (some centres not stated) gave a Max reversal (Mus musculus [7]) of 22.8%, an ED50 (Cavia porcellus [3]) greater than 21 µmol/kg and an EC50 (Mus musculus [4]) greater than 18 µM. For the same molecule, the Max reversal (Cavia porcellus [8]) was 3.6%.
In the case of `O=C([O-])c1cccc(SCC2O[C@@H]3O[C@@H]4C(CSc5cccc(C(=O)[O-])c5)O[C@H](O[C@@H]5C(CSc6cccc(C(=O)[O-])c6)O[C@H](O[C@@H]6C(CSc7cccc(C(=O)[O-])c7)O[C@H](O[C@@H]7C(CSc8cccc(C(=O)[O-])c8)O[C@H](O[C@@H]8C(CSc9cccc(C(=O)[O-])c9)O[C@H](O[C@@H]9C(CSc%10cccc(C(=O)[O-])c%10)O[C@H](O[C@@H]%10C(CSc%11cccc(C(=O)[O-])c%11)O[C@H](O[C@H]2C(O)C3O)C(O)C%10O)C(O)C9O)C(O)C8O)C(O)C7O)C(O)C6O)C(O)C5O)C(O)C4O)c1.[Na+].[Na+].[Na+].[Na+].[Na+].[Na+].[Na+].[Na+]` (some centres not stated), the ED50 (Cavia porcellus [3]) is reported as 0.28 µmol/kg, the EC50 (Mus musculus [4]) is reported as 3.3 µM and the Max reversal (Mus musculus [9]) is reported as 95.7%. For the same molecule, the Max reversal (Cavia porcellus [10]) was 102%.
In the case of `O=C([O-])CCCCCSCC1O[C@@H]2O[C@@H]3C(CSCCCCCC(=O)[O-])O[C@H](O[C@@H]4C(CSCCCCCC(=O)[O-])O[C@H](O[C@@H]5C(CSCCCCCC(=O)[O-])O[C@H](O[C@@H]6C(CSCCCCCC(=O)[O-])O[C@H](O[C@@H]7C(CSCCCCCC(=O)[O-])O[C@H](O[C@@H]8C(CSCCCCCC(=O)[O-])O[C@H](O[C@@H]9C(CSCCCCCC(=O)[O-])O[C@H](O[C@H]1C(O)C2O)C(O)C9O)C(O)C8O)C(O)C7O)C(O)C6O)C(O)C5O)C(O)C4O)C(O)C3O.[Na+].[Na+].[Na+].[Na+].[Na+].[Na+].[Na+].[Na+]` (some centres not stated), the Max reversal (Mus musculus [11]) is reported as 81.7%, the Max reversal (Cavia porcellus [12]) is reported as 78.4% and the ED50 (Cavia porcellus [3]) is reported as 0.74 µmol/kg. The EC50 (Mus musculus [4]) was 7 µM.
With `OCCCCSCC1O[C@@H]2O[C@@H]3C(CSCCCCO)O[C@H](O[C@@H]4C(CSCCCCO)O[C@H](O[C@@H]5C(CSCCCCO)O[C@H](O[C@@H]6C(CSCCCCO)O[C@H](O[C@@H]7C(CSCCCCO)O[C@H](O[C@@H]8C(CSCCCCO)O[C@H](O[C@@H]9C(CSCCCCO)O[C@H](O[C@H]1C(O)C2O)C(O)C9O)C(O)C8O)C(O)C7O)C(O)C6O)C(O)C5O)C(O)C4O)C(O)C3O` (some centres not stated) the Max reversal (Cavia porcellus [13]) was 52.8%, the Max reversal (Mus musculus [7]) was 78.9% and the ED50 (Cavia porcellus [3]) was 3.94 µmol/kg. It also gave an EC50 (Mus musculus [4]) of 6.5 µM.
Molecule `O=C([O-])CCCSCC1O[C@@H]2O[C@@H]3C(CSCCCC(=O)[O-])O[C@H](O[C@@H]4C(CSCCCC(=O)[O-])O[C@H](O[C@@H]5C(CSCCCC(=O)[O-])O[C@@H](O[C@@H]6C(CSCCCC(=O)[O-])O[C@H](O[C@@H]7C(CSCCCC(=O)[O-])O[C@H](O[C@@H]8C(CSCCCC(=O)[O-])O[C@H](O[C@H]1C(O)C2O)C(O)C8O)C(O)C7O)C(O)C6O)C(O)C5O)C(O)C4O)C(O)C3O.[Na+].[Na+].[Na+].[Na+].[Na+].[Na+].[Na+]` (some centres not stated) has a Max reversal (Mus musculus [14]) of 95.3%, a Max reversal (Cavia porcellus [15]) of 99.6% and an ED50 (Cavia porcellus [3]) of 0.49 µmol/kg. For the same molecule, the EC50 (Mus musculus [4]) was 5 µM.
Work on `O=C([O-])Cc1ccc(SCC2O[C@@H]3O[C@@H]4C(CO)O[C@H](O[C@@H]5C(CO)O[C@H](O[C@@H]6C(CO)O[C@H](O[C@@H]7C(CO)O[C@H](O[C@@H]8C(CO)O[C@H](O[C@@H]9C(CO)O[C@H](O[C@@H]%10C(CO)O[C@H](O[C@H]2C(O)C3O)C(O)C%10O)C(O)C9O)C(O)C8O)C(O)C7O)C(O)C6O)C(O)C5O)C(O)C4O)cc1.[Na+]` (some centres not stated) yielded a Max reversal (Mus musculus [7]) of 45%, an ED50 (Cavia porcellus [3]) of 4.55 µmol/kg and a Max reversal (Cavia porcellus [16]) of 97.1%. It also gave an EC50 (Mus musculus [4]) of 34.7 µM.
In the case of `O=C([O-])c1ccccc1SCC1O[C@@H]2O[C@@H]3C(CSc4ccccc4C(=O)[O-])O[C@H](O[C@@H]4C(CSc5ccccc5C(=O)[O-])O[C@H](O[C@@H]5C(CSc6ccccc6C(=O)[O-])O[C@H](O[C@@H]6C(CSc7ccccc7C(=O)[O-])O[C@H](O[C@@H]7C(CSc8ccccc8C(=O)[O-])O[C@H](O[C@@H]8C(CSc9ccccc9C(=O)[O-])O[C@H](O[C@@H]9C(CSc%10ccccc%10C(=O)[O-])O[C@H](O[C@H]1C(O)C2O)C(O)C9O)C(O)C8O)C(O)C7O)C(O)C6O)C(O)C5O)C(O)C4O)C(O)C3O.[Na+].[Na+].[Na+].[Na+].[Na+].[Na+].[Na+].[Na+]` (some centres not stated), the Max reversal (Mus musculus [17]) is reported as 42.3% and the EC50 (Mus musculus [4]) is reported as 227 µM.
Molecule `Oc1ccc(SCC2O[C@@H]3O[C@@H]4C(CSc5ccc(O)cc5)O[C@H](O[C@@H]5C(CSc6ccc(O)cc6)O[C@H](O[C@@H]6C(CSc7ccc(O)cc7)O[C@H](O[C@@H]7C(CSc8ccc(O)cc8)O[C@H](O[C@@H]8C(CSc9ccc(O)cc9)O[C@H](O[C@@H]9C(CSc%10ccc(O)cc%10)O[C@H](O[C@@H]%10C(CSc%11ccc(O)cc%11)O[C@H](O[C@H]2C(O)C3O)C(O)C%10O)C(O)C9O)C(O)C8O)C(O)C7O)C(O)C6O)C(O)C5O)C(O)C4O)cc1` (some centres not stated) has a Max reversal (Mus musculus [14]) of 93.2%, an ED50 (Cavia porcellus [3]) of 4.1 µmol/kg and an EC50 (Mus musculus [4]) of 4.9 µM. For the same molecule, the Max reversal (Cavia porcellus [18]) was 79.3%.
`OC[C@H]1O[C@@H]2O[C@H]3[C@H](O)[C@@H](O)[C@@H](O[C@H]4[C@H](O)[C@@H](O)[C@@H](O[C@H]5[C@H](O)[C@@H](O)[C@@H](O[C@H]6[C@H](O)[C@@H](O)[C@@H](O[C@H]7[C@H](O)[C@@H](O)[C@@H](O[C@H]8[C@H](O)[C@@H](O)[C@@H](O[C@H]1[C@H](O)[C@H]2O)O[C@@H]8CO)O[C@@H]7CO)O[C@@H]6CO)O[C@@H]5CO)O[C@@H]4CO)O[C@@H]3CO` [BETADEX] was tested, and the ED50 (Cavia porcellus [3]) was 20 µmol/kg, the Max reversal (Mus musculus [19]) was 29% and the EC50 (Mus musculus [4]) was greater than 360 µM. For the same molecule, the Max reversal (Cavia porcellus [20]) was 92.9%.
